Compound activity from PubChem BioAssay.
This is a sample that favours compounds with a hit; in the whole collection about 4% have one here.
Cl transport mod – modulators of human KCC2 chloride dependent transport; AID 1456; KCC2 cells, thallium flux FluoZin-2 fluorescence; actives 2.2% (n = 190,000); B-score of Tl+ flux slope (higher = more flux/activation; lower = inhibition) at 10 µM; Q9H2X9;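 active = thallium flux slope and its plate-corrected score both differing from the plate sample mean at a set confidence after two filtering rounds, in either direction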;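 also: slope of fluorescence scaled to starting intensity during 10 to 20 s after thallium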
Target sequence (Q9H2X9 whole entry, looked up): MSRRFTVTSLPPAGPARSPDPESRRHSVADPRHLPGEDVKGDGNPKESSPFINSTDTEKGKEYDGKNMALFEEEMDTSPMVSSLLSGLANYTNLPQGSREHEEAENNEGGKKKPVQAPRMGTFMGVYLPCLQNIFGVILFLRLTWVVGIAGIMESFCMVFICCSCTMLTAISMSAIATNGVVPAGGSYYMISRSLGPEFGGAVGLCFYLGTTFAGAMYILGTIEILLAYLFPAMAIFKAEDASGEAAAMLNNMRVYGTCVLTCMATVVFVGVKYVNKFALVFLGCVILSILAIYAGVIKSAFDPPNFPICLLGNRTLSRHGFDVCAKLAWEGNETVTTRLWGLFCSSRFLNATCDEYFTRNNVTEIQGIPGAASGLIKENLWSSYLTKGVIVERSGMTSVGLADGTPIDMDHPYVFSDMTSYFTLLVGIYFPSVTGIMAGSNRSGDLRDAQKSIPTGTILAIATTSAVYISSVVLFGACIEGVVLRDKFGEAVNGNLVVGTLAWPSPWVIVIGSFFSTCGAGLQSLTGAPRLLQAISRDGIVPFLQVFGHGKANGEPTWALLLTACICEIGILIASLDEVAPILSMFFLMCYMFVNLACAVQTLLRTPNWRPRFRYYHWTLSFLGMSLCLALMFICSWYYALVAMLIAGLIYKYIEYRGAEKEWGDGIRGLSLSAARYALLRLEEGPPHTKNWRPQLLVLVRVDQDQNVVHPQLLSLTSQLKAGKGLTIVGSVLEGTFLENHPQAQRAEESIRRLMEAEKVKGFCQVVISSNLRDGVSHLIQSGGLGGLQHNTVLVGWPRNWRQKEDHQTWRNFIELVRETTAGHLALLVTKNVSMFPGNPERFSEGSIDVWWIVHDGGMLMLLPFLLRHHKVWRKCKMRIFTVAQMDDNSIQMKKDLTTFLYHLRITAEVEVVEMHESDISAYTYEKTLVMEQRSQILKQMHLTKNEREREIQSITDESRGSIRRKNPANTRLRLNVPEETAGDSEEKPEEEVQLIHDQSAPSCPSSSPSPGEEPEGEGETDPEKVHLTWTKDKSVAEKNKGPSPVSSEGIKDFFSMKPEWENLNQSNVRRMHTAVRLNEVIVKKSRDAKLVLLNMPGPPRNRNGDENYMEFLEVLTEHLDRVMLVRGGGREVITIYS
bCat nuc transl – modulators of beta-catenin nuclear translocation; HeLa beta-catenin nuclear translocation, immunofluorescence imaging; nuclear translocation activity, % at 5 µM; actives 0.3% (n = 190,000);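 active = nuclear translocation activity above 50% at 5 µM, with a well cell count of 50 or more; inconclusive = wells under 50 cells across six images, flagged as toxic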;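 also: per-cell ratio of nuclear to cytoplasmic median beta-catenin stain intensity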
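Test system: human HeLa cells, native beta-catenin. Compound dosing: 5 µM primary single dose, 0.1% DMSO, 0.02–20 µM confirmation series. Incubation: compound exposure 24 h at 37°C. Detection: beta-catenin immunostaining with DAPI counterstain, 20x imaging, 6 fields/well. Read-out basis: Nuclear/cytoplasmic beta-catenin signal ratio, % activation.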
WT yeast gro inh – growth inhibition of WT yeast, mitochondrial fusion screen; mitochondrial fusion phenotypic screen, WT strain; inhibition, % at 10 µM; actives 2.1% (n = 190,000); in the data active = inhibition above about 58%; tested in S. cerevisiae
MT stabilize HCS – microtubule stabilizers in HeLa cells. HeLa tubulin immunostaining HCS, 24 h; share of cells brighter than vehicle mean+2SD. actives 0.83% (n = 200,000). % tubulin-high responders, % at 10 µM;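 active = plate Z-score above 3 for both tubulin-high and condensed-nucleus cell shares, with cell loss under 80%, at 10 µM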;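 also: anti alpha tubulin signal scored within the nucleus-defined area of each cell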
Pf gametocyte – inhibitors of late stage P. falciparum gametocyte viability; P. falciparum stage V gametocytes, ATP luminescence, 24 h; actives 0.065% (n = 150,000); inhibition, % at 10.9 µM;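 active = inhibition above the mean plus 3 SD of compounds within the control limits, set per campaign, cut at about 38% in these data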
KCC2 secondary – KCC2 (human) modulation, secondary assay | shares compounds with Cl transport mod | HEK293-KCC2, thallium flux, FluoZin2 fluorescence; hits give high values | normalised thallium flux (F/F0 slope) at 10 µM | actives 15% (n = 3,700) | AID 1713;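 active = thallium flux slope above the same plate's solvent-only control mean plus 3 SD; inconclusive = the two replicate wells disagree; inactive = no significant difference from solvent-only control wells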
KCC2 bumet counter – thallium flux despite bumetanide block in KCC2 cells, secondary assay 3; shares compounds with Cl transport mod; HEK293-KCC2 + bumetanide/ouabain, thallium flux FluoZin2; hits give high values; normalized thallium flux at 10 µM; actives 49% (n = 3,700); AID 1714;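 active = thallium entry rate above the same plate's blocked-transporter control wells by more than 3 SD; inconclusive = the two repeat wells disagree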;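 also: raw slope of fluorescence over initial fluorescence between 10 and 20 s after thallium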
KCC2 sec2 – KCC2 (human) modulation, second secondary assay. normalized thallium flux at 10 µM. HEK293-KCC2, thallium flux FluoZin2 fluorescence; actives lie on both sides; F/F0 rise rate, 10–20 s post-thallium. shares compounds with Cl transport mod. actives 23% (n = 3,700). AID 1715;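 active = thallium flux slope more than 3 SD above or below the plate's solvent-only control mean, mostly below; inconclusive = the two repeat wells disagreed; inactive = no significant shift from solvent-only controls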
HEK counter1 – acts in parental HEK cells, KCC2 counter-screen; shares compounds with Cl transport mod; HEK293 parental cells, thallium flux FluoZin2, ouabain; baseline-ratio fluorescence slope, 10–20 s after thallium; thallium flux rate (normalised fluorescence) at 10 µM; actives 46% (n = 3,700);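 active = thallium flux rate significantly above the same plate's solvent-only control wells, beyond their mean plus 3 SD; inconclusive = the two replicate wells gave conflicting results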
KCC2 retest ouab – KCC2 (human) modulation, ouabain retest. raw Tl+ flux slope (below DMSO = inhibition, above = activation) at 10 µM. shares compounds with Cl transport mod. actives 48% (n = 3,700). HEK293-KCC2, thallium flux FluoZin2 fluorescence; bidirectional: low = inhibitor, high = activator;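 active = thallium flux slope beyond 3 SD from same-plate DMSO control mean in most replicates, usually higher, sometimes lower; inconclusive = repeat tests gave conflicting results; inactive = no significant difference from controls in most replicates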;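 also: slope of initial-normalized fluorescence between seconds 10 and 20 after thallium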
HEK counter2 – parental HEK flux effect, counter-screen 2 | shares compounds with Cl transport mod | HEK293 parental, thallium flux FluoZin-2 fluorescence slope | thallium flux slope at 10 µM | actives 33% (n = 3,700) | AID 1718;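 active = thallium flux slope above the same plate's solvent-control mean plus 3 SD in both duplicate wells; inconclusive = duplicate wells that disagreed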;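 also: run without ouabain in cells lacking the KCC2 cotransporter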
A number is an active result; . = inactive; ? = inconclusive; / = no result given.

SMILES	Cl transport mod	bCat nuc transl	WT yeast gro inh	MT stabilize HCS	Pf gametocyte	KCC2 secondary	KCC2 bumet counter	KCC2 sec2	HEK counter1	KCC2 retest ouab	HEK counter2
Cc1cccc(-c2noc(CCCC(=O)Nc3cccnc3)n2)c1	-5.1	/	.	.	/	.	.	.	.	.	.
CC(C)Cn1c(-c2csc3c2CCCC3)n[nH]c1=S	4.8	/	.	.	/	.	0.033	.	0.011	0.029	.
CCn1c(=S)[nH]c2cc(Cl)ccc21	10.3	.	/	/	.	?	0.0244	?	0.0217	0.0308	0.0191
C/C(=N\Nc1nc2ccc(Cl)cc2o1)c1ccccc1	10.2	.	/	/	.	.	.	.	0.013	.	0.0154
CSc1ccccc1NC(=S)Nc1ccccc1C(F)(F)F	4.73	.	.	.	.	.	0.0115	.	0.0125	?	.
COc1ccc(C2=CC(c3ccc(OC)c(OC)c3)NC(=S)N2)cc1 (stereo not given)	.	.	.	.	/	/	/	/	/	/	/
COc1ccccc1N1CCN(C(=O)CN2C(=O)c3ccccc3S2(=O)=O)CC1	.	.	/	/	.	/	/	/	/	/	/
COc1cc(/C=C/c2noc(-c3ccccc3O)n2)ccc1OC(C)=O	-5.5	.	/	/	.	.	.	.	.	.	.
CCCN1CCN(CCCNC(=S)Nc2ccc(OC)cc2)CC1	.	.	.	.	.	/	/	/	/	/	/
CC(NC(=O)Cc1cccs1)c1ccc2c(c1)OCO2 (stereo not given)	1.69	.	.	.	/	.	.	.	.	.	.
O=C(COc1ccc2ccccc2c1Br)Nn1cnnc1	-4.67	/	.	.	/	.	?	0.0251	.	?	.
CCCCOc1ccc(C2CCC(C(C)=O)C(C)C2)cc1 (stereo not given)	.	.	/	/	.	/	/	/	/	/	/
O=C(O)CC(Cc1ccc(Cl)cc1)C(=O)NCc1ccccc1 (stereo not given)	.	.	.	.	/	/	/	/	/	/	/
CCCn1nnc(NC(=O)c2ccc3ccccc3c2)n1	.	.	.	.	/	/	/	/	/	/	/
COC(=O)c1sccc1NC(=O)CC1C(=O)NCCN1C(=O)Nc1ccc(C(F)(F)F)cc1 (stereo not given)	.	.	/	/	.	/	/	/	/	/	/
Cc1cc([N+](=O)[O-])ccc1NCc1ccccc1	-3.1	.	.	.	/	.	.	0.023	.	0.017	.
C=CCN(CC=C)C(=S)NC(=O)/C=C/c1ccccc1	8.85	.	.	.	.	.	0.0231	.	0.0204	0.0288	0.0205
CC1Cc2ccccc2N1CC(=O)Nc1ccc(S(=O)(=O)N(C)C)cc1 (stereo not given)	-3.87	.	/	/	.	.	.	.	.	.	?
COc1cc(/C=C2\SC(=O)N(CC(=O)Nc3cccc(C)c3)C2=O)cc([N+](=O)[O-])c1O	.	.	.	.	.	/	/	/	/	/	/
O=C(CNC(=S)NC(=O)c1ccc(Br)o1)c1ccccc1	5.7	.	.	.	.	0.014	0.047	.	0.041	0.037	0.016
O=C(CN1C(=O)NC(Cc2ccccc2)C1=O)NC(=O)NC1CCCCC1 (stereo not given)	-4.57	.	.	.	/	.	.	?	.	0.015	.
O=C(CN1CCN(c2cccc(Cl)c2)CC1)NCc1ccccc1	/	/	/	/	.	/	/	/	/	/	/
Cc1cccc(Cc2cnc(N3C(=N)SC(C)C3=O)s2)c1 (stereo not given)	6.03	.	.	.	.	0.0166	0.0684	.	0.0291	0.0404	0.0139
O=C(/C=C/c1ccco1)NC(=S)Nc1ccccc1N1CCCC1	3.2	.	.	.	.	.	0.028	.	0.011	.	.
O=C(CCC(=O)OCC(F)(F)C(F)F)Nc1ccc(Cl)cc1	8.3	.	.	.	.	.	.	?	.	.	.
SMILES	Cl transport mod	bCat nuc transl	WT yeast gro inh	MT stabilize HCS	Pf gametocyte	KCC2 secondary	KCC2 bumet counter	KCC2 sec2	HEK counter1	KCC2 retest ouab	HEK counter2
COc1ccccc1N1CCN(C(=O)c2ccc3nc[nH]c3c2)CC1	.	.	.	.	.	/	/	/	/	/	/
CN(C)S(=O)(=O)c1cccc(NC(=S)Nc2cc(Cl)cc(Cl)c2)c1	.	/	.	.	.	/	/	/	/	/	/
Cc1noc(C)c1C(=O)OCC(=O)NC1CC1	.	.	.	.	.	/	/	/	/	/	/
CCCCCCCCC(=O)N/N=C/c1cccc(Br)c1	5.49	.	.	.	.	.	?	.	.	.	.
COC(=O)C(C(=O)OC)C(C(C)C)C(C(=O)OC)C(=O)OC	.	.	.	.	/	/	/	/	/	/	/
N#Cc1c(-c2ccccc2)ccnc1Oc1ccccc1	.	/	.	.	.	/	/	/	/	/	/
COc1cc(OC)cc(C(=O)NCC(=O)OCC(=O)/C=C2/N(C)c3ccccc3C2(C)C)c1	.	.	.	.	.	/	/	/	/	/	/
Cn1ccnc1C(O)(c1ccccc1)c1ccccc1	.	.	/	/	.	/	/	/	/	/	/
O=C(Nc1cccc(Cl)c1)N1CCN(Cc2ccccc2)CC1	-4.62	.	.	.	/	.	.	.	.	0.0294	?
CCOC(=O)c1cc(CC)sc1NC(=O)c1ccc(N2CCOCC2)c([N+](=O)[O-])c1	/	.	.	.	/	/	/	/	/	/	/
COCCCNCC(=O)Nc1ccc(OC(F)(F)F)cc1	3.65	.	.	.	.	.	.	.	.	.	.
CS(=O)(=O)Nc1ccccc1C(=O)NCCSc1ccc(Cl)cc1	/	/	/	/	.	/	/	/	/	/	/
CCOC(=O)c1oc2ccccc2c1NC(=O)c1cccc(OC)c1	.	.	.	.	/	/	/	/	/	/	/
CCOc1ccc(N2C(=O)CC(Sc3nc4ccc(OCC)cc4s3)C2=O)cc1 (stereo not given)	.	/	/	.	/	/	/	/	/	/	/
CCOc1ncccc1C(=O)OCCN1C(=O)c2ccccc2C1=O	5.78	.	.	.	/	.	.	.	.	.	.
COc1ccc(C(=O)NC(C)CCCC(C)(C)O)cc1OC1CCN(C(C)=O)CC1 (stereo not given)	/	/	/	/	.	/	/	/	/	/	/
CCCn1nnc(NC(=O)c2ccc(F)cc2)n1	-4.1	.	.	.	.	?	?	.	.	.	.
Cc1ccc(-n2c(SC3CCOC3=O)nc3ccccc3c2=O)cc1 (stereo not given)	.	.	.	.	/	/	/	/	/	/	/
CCN(C(=O)c1cc2c(=O)[nH]c3ccc(C)cc3c2s1)c1ccc(OC)cc1	.	.	/	/	.	/	/	/	/	/	/
O=C(Cn1cc(C(=O)C(F)(F)F)c2cc(Br)ccc21)N1CCOCC1	.	.	.	.	.	/	/	/	/	/	/
CC1CCN(CCn2c(=S)[nH]c3ccccc3c2=O)CC1	/	/	/	/	.	/	/	/	/	/	/
